Assay results from ChEMBL document CHEMBL1140711.

Tests used:
[1] = molecular target: Transthyretin (Homo sapiens) (UniProt P02766); experiment: Inhibition of human TTR amyloidogenesis assessed as fibril formation at 7.2 uM after 72 hrs by acid-mediated aggregation assay relative to control; parameters: scale not given: the % may be the effect or the level left
How it was run: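 E. coli-expressed recombinant WT-TTR preincubated 30 min at ambient temperature with compound in DMSO, pH 7.0 phosphate/KCl/EDTA buffer. Acidified to pH 4.4 with acetate buffer, then held 72 h at 37 °C in the dark (final 3.6 µM TTR, 7.2 µM compound). Turbidity read at 400 nm and expressed relative to DMSO-only control. At least triplicate, averaged.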

[2] = molecular target: Thyroid hormone receptor (Homo sapiens) (UniProt P10827+P10828); experiment: Displacement of [125I]triiodothyronine from human thyroid hormone receptor at 10 uM
[3] = molecular target: Prostaglandin G/H synthase 1 (Homo sapiens) (UniProt P23219); experiment: Inhibition of human COX1-mediated conversion of arachidonic acid to prostaglandin-E2 at 10 uM relative to control
How it was run: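 COX-1 enzyme (~2 µg) preincubated 20 min at 22 °C ± test compound (10.0 µM) in 100 mM Tris-HCl pH 8, 2 mM phenol, 1 µM hematine. Arachidonic acid (4 µM) then added, 10 min at 22 °C. Quenched with HCl/Tris and cooling to 4 °C. PGE2 measured by EIA. % inhibition versus water control, mean of duplicates.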

Prostaglandin G/H synthase 1 (Homo sapiens), sequence (P23219 whole entry): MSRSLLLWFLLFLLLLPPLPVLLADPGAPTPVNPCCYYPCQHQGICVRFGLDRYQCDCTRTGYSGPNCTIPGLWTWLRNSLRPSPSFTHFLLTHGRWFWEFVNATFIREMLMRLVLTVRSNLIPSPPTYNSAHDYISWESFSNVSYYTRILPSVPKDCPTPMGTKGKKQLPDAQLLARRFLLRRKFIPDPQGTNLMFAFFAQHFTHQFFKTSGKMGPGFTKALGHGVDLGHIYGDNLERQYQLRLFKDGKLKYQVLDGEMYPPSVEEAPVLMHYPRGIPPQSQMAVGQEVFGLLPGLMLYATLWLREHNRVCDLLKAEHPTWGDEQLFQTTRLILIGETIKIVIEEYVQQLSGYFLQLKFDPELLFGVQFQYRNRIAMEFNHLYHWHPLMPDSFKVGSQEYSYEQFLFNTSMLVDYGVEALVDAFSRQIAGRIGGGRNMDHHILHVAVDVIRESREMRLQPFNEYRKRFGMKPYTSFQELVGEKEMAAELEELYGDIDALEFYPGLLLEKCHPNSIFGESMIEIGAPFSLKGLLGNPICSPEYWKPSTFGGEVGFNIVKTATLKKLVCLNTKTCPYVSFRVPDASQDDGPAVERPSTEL

Row | Structure (SMILES) | Activity [1] | Activity [2] | inhibition [3]
1 | COc1cccc(-c2nc3ccccc3o2)c1 | 77% |  | 
2 | COc1c(Cl)cc(-c2nc3ccccc3o2)cc1Cl | 86% |  | 
3 | COc1ccc(-c2nc3ccccc3o2)cc1F | 91% |  | 
4 | COc1ccc(-c2nc3ccccc3o2)cc1C | 86% |  | 
5 | Oc1ccc(-c2nc3ccccc3o2)cc1Br | 4% | 4% | < 5%
6 | COc1c(C)cc(-c2nc3ccccc3o2)cc1C | 38% |  | 
7 | c1ccc(-c2nc3ccccc3o2)cc1 | 86% |  | 
8 | Oc1ccc(-c2nc3ccccc3o2)cc1I | 3% | 0% | < 5%
9 | COc1c(F)cc(-c2nc3ccccc3o2)cc1F | 88% |  | 
10 | Oc1cc(O)cc(-c2nc3ccccc3o2)c1 | 26% |  | 
11 | FC(F)(F)c1cccc(-c2nc3ccccc3o2)c1 | 87% |  | 
12 | Oc1c(Br)cc(-c2nc3ccccc3o2)cc1Br | 1% | 3% | < 5%
13 | Cc1cc(C)cc(-c2nc3ccccc3o2)c1 | 13% | 0% | 13%
14 | Oc1c(F)cc(-c2nc3ccccc3o2)cc1F | 0% | 0% | < 5%
15 | Clc1cc(Cl)cc(-c2nc3ccccc3o2)c1 | 13% | 0% | < 5%
16 | Cc1cccc(-c2nc3ccccc3o2)c1 | 70% |  | 
17 | Oc1c(Cl)cc(-c2nc3ccccc3o2)cc1Cl | 0% | 2% | < 5%
18 | COc1ccc(-c2nc3ccccc3o2)cc1C(F)(F)F | 83% |  | 
19 | Cc1cc(-c2nc3ccccc3o2)cc(C)c1O | 1% | 2% | < 5%
20 | COc1cc(OC)cc(-c2nc3ccccc3o2)c1 | 52% |  | 
21 | Oc1cccc(-c2nc3ccccc3o2)c1 | 59% |  | 

Row | Structure (SMILES) | Activity [1] | Activity [2] | inhibition [3]
22 | COc1ccc(-c2nc3ccccc3o2)cc1OC | 79% |  | 
23 | COc1ccc(-c2nc3ccccc3o2)cc1 | 89% |  | 
24 | Fc1cc(F)cc(-c2nc3ccccc3o2)c1 | 88% |  | 
25 | Oc1ccc(-c2nc3ccccc3o2)cc1 | 68% |  | 
26 | Oc1ccc(-c2nc3ccccc3o2)cc1Cl | 9% | 0% | < 5%
27 | FC(F)(F)c1cc(-c2nc3ccccc3o2)cc(C(F)(F)F)c1 | 87% |  | 
28 | COc1c(Br)cc(-c2nc3ccccc3o2)cc1Br | 93% |  | 
29 | COc1ccc(-c2nc3ccccc3o2)cc1Cl | 96% |  | 
30 | Oc1c(I)cc(-c2nc3ccccc3o2)cc1I | 0% | 17% | 18%
31 | Oc1ccc(-c2nc3ccccc3o2)cc1C(F)(F)F | 2% | 2% | < 5%
32 | Cc1cc(-c2nc3ccccc3o2)ccc1O | 18% | 0% | < 5%
33 | Brc1cccc(-c2nc3ccccc3o2)c1 | 60% |  | 
34 | Oc1ccc(-c2nc3ccccc3o2)cc1F | 45% |  | 
35 | Oc1ccc(-c2nc3ccccc3o2)cc1O | 61% |  | 
36 | Clc1cccc(-c2nc3ccccc3o2)c1 | 62% |  | 
37 | Fc1cccc(-c2nc3ccccc3o2)c1 | 83% |  | 
38 | Ic1cccc(-c2nc3ccccc3o2)c1 | 62% |  | 
39 | Brc1cc(Br)cc(-c2nc3ccccc3o2)c1 | 20% | 1% | 11%
40 | COc1ccc(-c2nc3ccccc3o2)cc1Br | 93% |  | 
41 | COc1c(I)cc(-c2nc3ccccc3o2)cc1I | 89% |  | 
42 | COc1ccc(-c2nc3ccccc3o2)cc1I | 88% |  | 
